Data as given in ChEMBL document CHEMBL1240401, “Population pharmacokinetic comparison and pharmacodynamic breakpoints of ceftazidime in cystic fibrosis patients and healthy volunteers” (Antimicrob Agents Chemother, 2010).

Columns and labels:
[1] = Total clearance in juveline to adult cystic fibrosis patient; type: ADME, organism-based; details: human, in vivo
[2] = Total clearance in healthy human subjects at […], iv administered 20 mins infusion; type: ADME, organism-based; details: in vivo
Homo sapiens [3] = experiment: fT>MIC in healthy human subjects at 6 gram/70kg, iv administered as 8 mg/l infusion every 8 hrs; type: functional
Procedure, shortened: (§1)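 Monte Carlo simulation from the population PK model, using allometric scaling by fat-free mass. All regimens gave 6 g per 70 kg WT daily, as 30-min infusions q8h or q6h, prolonged 4–5-h infusions, or continuous infusion. Protein binding was assumed to be 11%, so only the non-protein-bound fraction counts. The PK-PD breakpoint was the MIC with target-attainment probability ≥90%.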

Homo sapiens [4] = experiment: Volume of distribution at steady state in healthy human subjects at 2 gram, iv administered in 5 mins infusion; type: ADME, organism-based; details: in vivo
Procedure, shortened: (§2)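 Single-dose, single-centre, open, parallel-group trial in CF patients (n = 8) and healthy volunteers (n = 7). Each subject received 2 g ceftazidime by 5-min IV infusion; three CF patients received 1.5, 1 or 3 g instead. Venous plasma was sampled from 0 min to 12 h after the end of infusion. Drug was read at 275 nm (linear 0.6–200 mg/liter). Noncompartmental parameters were not body-size scaled.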

Homo sapiens [5] = experiment: fT>MIC in healthy human subjects at 6 gram/70kg, iv administered as 3 mg/l infusion every 8 hrs; type: functional; procedure, shortened: as §1
[6] = Terminal half life in healthy human subjects at 2 gram, iv administered in 5 mins infusion; type: ADME, organism-based; details: in vivo, read-out: beta t1/2 (converted); procedure, shortened: as §2
[7] = Total clearance in healthy human subjects at 2 gram, iv administered in 5 mins infusion; type: ADME, organism-based; details: in vivo; procedure, shortened: as §2
[8] = Total clearance in cystic fibrosis patient; type: ADME, organism-based; details: human, in vivo
[9] = Terminal half life in cystic fibrosis patient at 2 gram, iv administered in 5 mins infusion; type: ADME, organism-based; details: human, in vivo, read-out: beta t1/2 (converted); procedure, shortened: as §2
[10] = Mean residence time in cystic fibrosis patient at 2 gram, iv administered in 5 mins infusion; type: ADME, organism-based; details: human, in vivo; procedure, shortened: as §2
Homo sapiens [11] = experiment: fT>MIC in cystic fibrosis patient at 6 gram/70kg, iv administered as 1 mg/l infusion every 8 hrs; type: functional; procedure, shortened: as §1
[12] = Total clearance in cystic fibrosis patient at […], iv administered 20 mins infusion; type: ADME, organism-based; details: human, in vivo
[13] = Terminal half life in healthy human subjects at […], iv administered 20 mins infusion; type: ADME, organism-based; details: in vivo, read-out: beta t1/2 (converted)
Homo sapiens [14] = experiment: fT>MIC in healthy human subjects at 6 gram/70kg, iv administered as 4 mg/l infusion every 6 hrs; type: functional; procedure, shortened: as §1
Homo sapiens [15] = experiment: fT>MIC in cystic fibrosis patient at 6 gram/70kg, iv administered as 6 mg/l infusion
[16] = Cmax in cystic fibrosis patient at 2 gram, iv administered in 5 mins infusion; type: ADME, organism-based; design: route intravenous; details: human, in vivo; procedure, shortened: as §2
Homo sapiens [17] = experiment: fT>MIC in cystic fibrosis patient at 6 gram/70kg, iv administered as 6 mg/l infusion every 6 hrs; type: functional; procedure, shortened: as §1
[18] = Total clearance in cystic fibrosis patient at 2 gram, iv administered in 5 mins infusion; type: ADME, organism-based; details: human, in vivo; procedure, shortened: as §2
[19] = Renal clearance in cystic fibrosis patient; type: ADME, organism-based, Kidney; details: human, in vivo; read-out: CL_renal
Homo sapiens [20] = experiment: fT>MIC in cystic fibrosis patient at 6 gram/70kg, iv administered as 2 mg/l infusion every 6 hrs; type: functional; procedure, shortened: as §1
[21] = Terminal half life in cystic fibrosis patient at […], iv administered 20 mins infusion; type: ADME, organism-based; details: human, in vivo, read-out: beta t1/2 (converted)
Homo sapiens [22] = experiment: fT>MIC in healthy human subjects at 6 gram/70kg, iv administered as 12 mg/l infusion every 6 hrs; type: functional; procedure, shortened: as §1
[23] = Cmax in healthy human subjects at 2 gram, iv administered in 5 mins infusion; type: ADME, organism-based; design: route intravenous; details: in vivo; procedure, shortened: as §2
[24] = Renal clearance in healthy human subjects; type: ADME, organism-based, Kidney; details: in vivo, read-out: CL_renal
[25] = Mean residence time in healthy human subjects at 2 gram, iv administered in 5 mins infusion; type: ADME, organism-based; details: in vivo; procedure, shortened: as §2
[26] = Volume of distribution at steady state in cystic fibrosis patient at 2 gram, iv administered in 5 mins infusion; type: ADME, organism-based; details: human, in vivo, read-out: Vdss; procedure, shortened: as §2

Which results are given for CC(C)(O/N=C(\C(=O)N[C@@H]1C(=O)N2C(C(=O)[O-])=C(C[n+]3ccccc3)CS[C@H]12)c1csc(N)n1)C(=O)O [CEFTAZIDIME]?
clearance [1]: 133 mL/min; clearance [2]: 101 mL/min; fT>MIC (Homo sapiens [3]): >=40%; Vdss (Homo sapiens [4]): 14.3 L; fT>MIC (Homo sapiens [5]): >=65%; half-life [6]: 1.94 h; clearance [7]: 110 mL/min; clearance [8]: 127 mL/min; half-life [9]: 1.48 h; MRT [10]: 1.54 h; fT>MIC (Homo sapiens [11]): >=65%; clearance [12]: 142 mL/min; half-life [13]: 1.76 h; fT>MIC (Homo sapiens [14]): >=65%; fT>MIC (Homo sapiens [15]): >=40%; Cmax [16]: 445 µg/mL; fT>MIC (Homo sapiens [17]): >=40%; clearance [18]: 89.5 mL/min; CL renal [19]: 125 mL/min; fT>MIC (Homo sapiens [20]): >=65%; half-life [21]: 1.5 h; fT>MIC (Homo sapiens [22]): >=40%; Cmax [23]: 210 µg/mL; CL renal [24]: 100 mL/min; MRT [25]: 2.1 h; Vd [26]: 9.14 L
